Test results: ChEMBL document CHEMBL1156117, “Anti-trypanosomatid benzofuroxans and deoxygenated analogues: synthesis using polymer-supported triphenylphosphine, biological evaluation and mechanism of action studies” (Eur J Med Chem, 2009)
Active and inactive are the calls of the source. The rule behind the calls is not given here.

Columns and labels:
[1] = system: Trypanosoma cruzi; experiment: Antitrypanosomal activity against Trypanosoma cruzi epimastigotes; type: functional, organism-based
[2] = system: Trypanosoma cruzi; experiment: Antitrypanosomal activity against Trypanosoma cruzi Tulahuen 2 epimastigotes assessed as parasite growth inhibition after 5 days; type: functional, organism-based; conditions: Trypanosoma cruzi, Tulahuen 2, 120 h
Outline: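 Tulahuen 2 epimastigotes grown at 28 °C in BHI-tryptose with 5% foetal calf serum. Late-log cells seeded at 3×10⁶/mL in 24-well plates with compound from DMSO stock (final DMSO ≤0.8%; control 0.8% DMSO). A610 read at day 0 and day 5. Growth inhibition calculated from the corrected absorbance ratio to control; IC50 is the concentration giving 50% of the control ratio.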

[3] = system: Trypanosoma cruzi; experiment: Antitrypanosomal activity against Trypanosoma cruzi CL Brener epimastigotes assessed as parasite viability after 5 days by MTT assay; type: functional, organism-based; conditions: 120 h
Outline: (§1)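 Promastigotes (L. braziliensis, L. pifanoi) grown at 28 °C in axenic RPMI with 5% FBS. T. cruzi CL Brener epimastigotes grown in BHI-tryptose with 5% foetal serum. 24-well plates, 1 mL/well, seeded from exponential-phase culture. Compounds in DMSO, added at several concentrations (0.5–50.0) and kept 5 days. Then MTT 0.4 mg/mL for 3 h at 37 °C. Formazan dissolved in DMSO, OD595 read. Triplicate per concentration, six growth controls. Cytotoxicity % calculated against growth and medium blanks, IC50 derived.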

[4] = Selectivity index, ratio of IC50 for mouse J774 macrophages to IC50 for Trypanosoma cruzi Tulahuen 2 epimastigotes
[5] = system: J774; experiment: Cytotoxicity against mouse J774 macrophages after 48 hrs by MTT assay; type: cell-based
Outline: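 Exposed to compounds (1.0–400.0) for 48 h, washed with PBS, then MTT 0.4 mg/mL for 3 h. Formazan dissolved in DMSO, OD595 read. Triplicate per concentration, six growth controls. % cytotoxicity calculated against blanks.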

[6] = system: Leishmania braziliensis; experiment: Ratio of compound IC50 to Miltefosine IC50 for Leishmania braziliensis MHOM/BR/00/LTB300 promastigotes; type: functional
[7] = system: Leishmania pifanoi; experiment: Antileishmanial activity against Leishmania pifanoi MHOM/VE/57/LV135 promastigotes assessed as parasite viability after 5 days by MTT assay; type: functional, organism-based; conditions: MHOM/VE/57/LV135, 120 h; outline: as §1
[8] = system: Leishmania braziliensis; experiment: Antileishmanial activity against Leishmania braziliensis MHOM/BR/00/LTB300 promastigotes assessed as parasite viability after 5 days by MTT assay; type: functional, organism-based; conditions: MHOM/BR/00/LTB300, 120 h; outline: as §1
[9] = biological target: Cruzipain (Trypanosoma cruzi) (UniProt P25779); experiment: Inhibition of Trypanosoma cruzi cruzipain at 100 uM
Chain of Cruzipain (Trypanosoma cruzi) (P25779 123-467 limits assumed): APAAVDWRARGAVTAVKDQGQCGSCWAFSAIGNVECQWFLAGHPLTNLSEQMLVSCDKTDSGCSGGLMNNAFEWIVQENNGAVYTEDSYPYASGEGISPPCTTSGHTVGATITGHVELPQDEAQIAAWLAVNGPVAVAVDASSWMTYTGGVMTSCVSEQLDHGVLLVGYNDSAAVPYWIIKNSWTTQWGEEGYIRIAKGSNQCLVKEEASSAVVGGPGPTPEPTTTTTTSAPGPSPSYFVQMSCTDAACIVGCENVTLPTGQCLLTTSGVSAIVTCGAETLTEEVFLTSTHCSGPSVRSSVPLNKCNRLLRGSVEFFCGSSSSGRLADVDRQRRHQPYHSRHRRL

[10] = biological target: Cruzipain (Trypanosoma cruzi) (UniProt P25779); experiment: Inhibition of Trypanosoma cruzi cruzipain at 25 uM
[11] = biological target: Cruzipain (Trypanosoma cruzi) (UniProt P25779); experiment: Inhibition of Trypanosoma cruzi cruzipain at 50 uM
[12] = system: Trypanosoma cruzi; experiment: Induction of free radical production Trypanosoma cruzi microsomal fraction at 1 mM using DMPO and FXN spin trapping by ESR spectroscopic analysis; type: functional; conditions: Microsome
Outline: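 T. cruzi microsomal fraction at 4 mg protein/mL, in 20 mM phosphate buffer pH 7.4 with 1 mM NADPH, 1 mM EDTA and 100 mM DMPO or FXN spin trap. Compound added at 1 mM final, dissolved in spectroscopy-grade DMF. Radical adducts detected by ESR.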

[13] = system: Leishmania pifanoi; experiment: Antileishmanial activity against Leishmania pifanoi MHOM/VE/57/LV135 promastigotes assessed as parasite viability at 5 uM after 5 days by MTT assay; type: functional; conditions: MHOM/VE/57/LV135, 120 h, read-out: GI
Outline: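 L. pifanoi LV135 promastigotes grown at 28 °C in axenic RPMI with 5% FBS. Tested at a single concentration of 5.0 over 5 days. MTT 0.4 mg/mL for 3 h at 37 °C, formazan dissolved in DMSO, OD595 read. Percent growth inhibition reported versus untreated growth controls, with medium blanks subtracted.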

[14] = system: Leishmania braziliensis; experiment: Inhibition of Leishmania braziliensis MHOM/BR/00/LTB300 promastigotes mitochondrial dehydrogenase at 20 uM by MTT assay relative to control; conditions: TDE = time-dependent effect
Outline: (§2)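 10⁶ parasites/well (T. cruzi Tulahuen 2 or Y epimastigotes, or L. braziliensis LTB300 promastigotes) in 500 µL medium with 20 µM compound, at 28 °C for up to 240 min; untreated duplicate wells served as time-matched controls. MTT (5 mg/mL stock in PBS) added for 2 h, stopped with acidic isopropanol, A570 read. Activity expressed as % of untreated parasites.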

[15] = system: Trypanosoma cruzi; experiment: Inhibition of Trypanosoma cruzi Y mitochondrial dehydrogenase at 20 uM after 120 mins by MTT assay relative to control; outline: as §2

SMILES	IC50 [2] [µM]	IC50 [3] [µM]	Selectivity Index [4]	IC50 ([5]; Mus musculus, J774, 48 h) [µM]	also measured
[O-][n+]1onc2ccc(/C=C\c3ccccc3)cc21					IC50 [1]: 7 µM
Cc1ccc(S/C=C/c2ccc3no[n+]([O-])c3c2)cc1	1.9	4.7			
[O-][n+]1onc2ccc(/C=C/[S+]([O-])c3ccc(Cl)cc3)cc21 (centres undefined)	5.5	6.7	4	18	
[O-][n+]1onc2ccc(/C=C\Sc3ccccc3)cc21					Ratio IC50 [6]: 10; IC50 [7]: 4.5 µM; IC50 [1]: 3.8 µM; IC50 [8]: 0.9 µM; inhibition [9]: 30%; inhibition [10]: 11%; inhibition [11]: 22%
[O-][n+]1onc2ccc(/C=C\Sc3ccc(Cl)cc3)cc21	4.2	2.8			
Cc1ccc(S(=O)(=O)/C=C\c2ccc3no[n+]([O-])c3c2)cc1	3.6	5.1			
O=S(=O)(/C=C/c1ccc2no[n+]([O-])c2c1)c1ccc(F)cc1	7.5	6.3			Activity [12]: Active
Cc1ccc([S+]([O-])/C=C\c2ccc3no[n+]([O-])c3c2)cc1 (centres undefined)	6.7	8.4			
[O-][n+]1onc2ccc(/C=C\[S+]([O-])c3ccc(Cl)cc3)cc21 (centres undefined)	2.7	4.7	6.3	10	
CCCCCCCCCCCCCCCCOP(=O)([O-])OCC[N+](C)(C)C [MILTEFOSINE]					IC50 [8]: 9 µM; inhibition of growth at 5 µM [13]: 85.5%
Cc1ccc(S/C=C\c2ccc3no[n+]([O-])c3c2)cc1	4.2	4.1			
[O-][n+]1onc2ccc(/C=C/[S+]([O-])c3ccccc3)cc21 (stereo in doubt; 24)			>10		IC50 ([5]; j774): > 400 µM
O=C(/C=C/c1ccc2nonc2c1)c1ccc(Cl)cc1	> 100		<2.5	251	
Cc1ccc(S(=O)(=O)/C=C/c2ccc3no[n+]([O-])c3c2)cc1	4.3	9.6	1.1	8	
O=S(=O)(/C=C/c1ccc2no[n+]([O-])c2c1)c1ccccc1 (stereo in doubt; 4E)					Activity [14]: tde; inhibition [15]: 25%
O=C(/C=C/c1ccc2nonc2c1)c1ccccc1	97		1.1	102	
[O-][n+]1onc2ccc(/C=C/Sc3ccc(F)cc3)cc21	5	5.5	7	35	Activity [12]: Active; IC50 [7]: 4.3 µM; IC50 [8]: 4.3 µM
O=S(=O)(/C=C/c1ccc2no[n+]([O-])c2c1)c1ccc(Cl)cc1	4.8	4.8			
O=S(=O)(/C=C/c1ccc2no[n+]([O-])c2c1)c1ccccc1 (stereo in doubt; 25)			3.1		IC50 ([5]; j774): 78 µM
O=C(/C=C/c1ccc2no[n+]([O-])c2c1)c1ccc(Cl)cc1	25		1.1	28	
